In assay [1] the target is Dual specificity tyrosine-phosphorylation-regulated kinase 1A (Homo sapiens, UniProt Q13627). Put plainly: Inhibition of DYRK1A (unknown origin) using woodtide as substrate after 10 mins in presence of [gamma-33P]ATP by microbeta scintillation counting.
Assay [2] in a line: Cytotoxicity against patient-derived RN1 cells assessed as reduction in cell viability after 3 days by Alamar blue assay. It counts as functional, cell-based. To be noted: Homo sapiens, RN1, 72 h. The method, boiled down: (§1)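 The patient-derived glioblastoma lines were grown as stem cells under defined conditions to keep the phenotype and genotype of the resected tumours. Viability after treatment was read with Alamar blue.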
(In general: The colour change of resazurin is a common sign of viable cells or microbes.)

Assay [3] deals with T1, Dual specificity tyrosine-phosphorylation-regulated kinase 2 (Homo sapiens, UniProt Q92630).
T1 sequence (Q92630 whole entry): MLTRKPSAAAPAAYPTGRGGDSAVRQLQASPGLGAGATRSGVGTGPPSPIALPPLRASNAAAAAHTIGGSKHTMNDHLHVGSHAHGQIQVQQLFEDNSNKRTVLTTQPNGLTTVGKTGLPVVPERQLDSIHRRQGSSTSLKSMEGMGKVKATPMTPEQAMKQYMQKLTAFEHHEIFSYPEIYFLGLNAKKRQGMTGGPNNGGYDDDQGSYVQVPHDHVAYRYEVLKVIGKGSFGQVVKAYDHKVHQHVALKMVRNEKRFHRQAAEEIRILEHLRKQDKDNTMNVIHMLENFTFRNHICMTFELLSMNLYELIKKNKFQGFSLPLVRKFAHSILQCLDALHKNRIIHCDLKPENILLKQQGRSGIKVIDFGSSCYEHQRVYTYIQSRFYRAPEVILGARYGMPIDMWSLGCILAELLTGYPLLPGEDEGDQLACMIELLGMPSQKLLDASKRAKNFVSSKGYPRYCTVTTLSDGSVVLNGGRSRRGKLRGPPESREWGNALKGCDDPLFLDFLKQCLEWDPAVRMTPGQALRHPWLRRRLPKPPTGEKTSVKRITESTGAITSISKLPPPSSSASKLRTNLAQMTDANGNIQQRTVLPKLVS
Put plainly: Inhibition of DYRK2 (unknown origin) using woodtide as substrate after 40 mins in presence of [gamma-33P]ATP by microbeta scintillation counting.

Assay [4] is described as follows: Cytotoxicity against patient-derived JK2 cells assessed as reduction in cell viability after 3 days by Alamar blue assay. Format: functional, cell-based. To be noted: Homo sapiens, JK2, 72 h. An outline of the steps:
as §1

Assay [5] concerns the target Dual specificity protein kinase CLK1 (Homo sapiens, UniProt P49759). Put plainly: Inhibition of CLK1 (unknown origin) using KKGRSRSRSRSRSR as substrate after 40 mins in presence of [gamma-33P]ATP by microbeta scintillation counting. An outline of the steps: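 CLK1 was assayed with RS peptide substrate at 100 µM ATP.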
A short description of assay [6]: Cytotoxicity against patient-derived WK1 cells assessed as reduction in cell viability after 5 days by Alamar blue assay. Format: functional, cell-based. To be noted: Homo sapiens, WK1, 120 h. The method, boiled down: as §1
The target in assay [7] is Dual specificity tyrosine-phosphorylation-regulated kinase 1B (Homo sapiens, UniProt Q9Y463). Put plainly: Inhibition of DYRK1B (unknown origin) using woodtide as substrate after 40 mins in presence of [gamma-33P]ATP by microbeta scintillation counting.
Sequence of Dual specificity tyrosine-phosphorylation-regulated kinase 1B (Q9Y463 whole entry): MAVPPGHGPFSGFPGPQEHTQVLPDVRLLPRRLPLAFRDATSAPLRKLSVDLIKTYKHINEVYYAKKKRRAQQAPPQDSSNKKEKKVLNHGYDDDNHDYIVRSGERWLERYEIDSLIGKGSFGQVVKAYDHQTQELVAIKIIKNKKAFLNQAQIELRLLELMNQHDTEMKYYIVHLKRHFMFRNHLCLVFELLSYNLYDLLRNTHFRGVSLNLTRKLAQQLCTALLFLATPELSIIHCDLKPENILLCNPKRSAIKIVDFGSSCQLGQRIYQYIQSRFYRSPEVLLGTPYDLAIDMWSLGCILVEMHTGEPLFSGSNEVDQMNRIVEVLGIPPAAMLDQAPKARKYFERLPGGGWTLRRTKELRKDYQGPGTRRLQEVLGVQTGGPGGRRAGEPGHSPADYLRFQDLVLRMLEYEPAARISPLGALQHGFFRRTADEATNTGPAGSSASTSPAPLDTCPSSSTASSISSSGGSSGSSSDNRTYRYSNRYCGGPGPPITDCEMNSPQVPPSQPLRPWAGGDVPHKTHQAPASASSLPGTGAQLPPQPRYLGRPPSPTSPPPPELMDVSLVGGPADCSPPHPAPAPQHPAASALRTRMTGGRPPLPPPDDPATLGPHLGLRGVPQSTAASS
Assay [8] is described as follows: Cytotoxicity against patient-derived SJH1 cells assessed as reduction in cell viability after 3 days by Alamar blue assay. Conditions: Homo sapiens, SJH1, 72 h. Format: functional, cell-based. An outline of the steps: as §1
The species named for assay [9] is Homo sapiens. Briefly: Inhibition of tubulin (unknown origin) polymerization.

Active and inactive are the calls of the source. The calls are words filed in the database; no cut-off is given here. A value given as a limit tells only on which side of the number the result lay.

Sequence of Dual specificity protein kinase CLK1 (P49759 whole entry): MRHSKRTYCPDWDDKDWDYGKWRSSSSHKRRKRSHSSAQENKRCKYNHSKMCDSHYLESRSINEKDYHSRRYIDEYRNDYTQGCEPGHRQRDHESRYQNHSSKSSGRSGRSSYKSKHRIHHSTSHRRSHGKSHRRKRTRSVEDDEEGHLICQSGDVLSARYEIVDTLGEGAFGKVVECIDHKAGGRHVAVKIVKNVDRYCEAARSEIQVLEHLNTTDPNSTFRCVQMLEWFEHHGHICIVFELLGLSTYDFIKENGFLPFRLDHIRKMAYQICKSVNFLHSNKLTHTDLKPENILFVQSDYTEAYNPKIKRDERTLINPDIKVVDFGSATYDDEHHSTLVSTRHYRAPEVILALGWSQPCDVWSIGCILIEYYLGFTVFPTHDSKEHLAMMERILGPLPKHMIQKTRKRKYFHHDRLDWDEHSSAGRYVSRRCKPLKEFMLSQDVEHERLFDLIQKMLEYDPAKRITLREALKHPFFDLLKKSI

Consider `NC(=O)Nc1ccc(-c2cnc3[nH]cc(-c4ccc(O)cc4)c3c2)cc1`, for which the IC50 (usually the concentration needed to halve the response being measured) came to 31 nM in assay [1], 476 nM in assay [3], 9.6 nM in [5] and 17 nM in assay [7]. For the same molecule, the EC50 (usually the midpoint of the concentration-response curve) in assay [2] was 22000 nM; in assay [4], greater than 50000 nM; in assay [6] it was greater than 50000 nM; in assay [8] it was 28000 nM.
On to `O=C(Nc1ccc(O)cc1)c1cnc2[nH]cc(-c3ccc(O)cc3)c2c1`, for which the IC50 in [1] was 344 nM; in assay [3], greater than 1000 nM; in [5] it was 12 nM; in assay [7] it was 128 nM. The EC50 came out at 12500 nM in [2], 37800 nM in [4], 21000 nM in assay [6] and 5200 nM in [8].
Regarding `Oc1ccc(-c2c[nH]c3ncc(-c4ccc5[nH]ccc5c4)cc23)cc1`, the IC50 came out at 204 nM in assay [1], 644 nM in assay [3], 26 nM in [5] and 51 nM in assay [7]. Also, the EC50 is greater than 50000 nM in assay [2], greater than 50000 nM in [4], greater than 50000 nM in assay [6] and 30000 nM in assay [8].
With `O=C(Nc1cccc(O)c1)c1c[nH]c2ncc(-c3ccc(O)cc3)cc12`, the IC50 in assay [1], in assay [3], in assay [5] and in assay [7] was greater than 1000 nM each time. Besides, the EC50 in [2], in assay [4], in assay [6] and in assay [8] was greater than 50000 nM throughout.
In the case of `Oc1ccc(-c2ccc3[nH]cc(-c4ccc(O)cc4)c3c2)cc1`, the IC50 in assay [1], in assay [3], in assay [5] and in assay [7] was greater than 1000 nM in each case. Moreover, the EC50 in [2], in [4], in [6] and in [8] was greater than 50000 nM throughout.
As for `Oc1ccc(-c2cnc3[nH]cc(-c4ccc(O)cc4)c3c2)cc1`, the IC50 in [1] turned out to be 14 nM; in assay [3] it was 166 nM; in assay [5] it was 48 nM; in assay [7], 15 nM. The EC50 was 2000 nM in assay [2], 5100 nM in assay [4], 1100 nM in [6] and 4100 nM in assay [8].
Turning to `Oc1ccc(-c2cnc3[nH]cc(-c4ccc(-c5nnn[nH]5)cc4)c3c2)cc1`, the IC50 was 280 nM in [1], 416 nM in assay [3], 85 nM in assay [5] and 172 nM in assay [7]. Moreover, the EC50 in assay [2], in [4], in [6] and in [8] was greater than 50000 nM each time.
For the molecule `O=C(Nc1cccc(O)c1)c1cnc2[nH]cc(-c3ccc(O)cc3)c2c1`, the IC50 in assay [1] amounted to 127 nM; in [3] it was 847 nM; in assay [5] it was 34 nM; in assay [7], 138 nM. The EC50 in assay [2] is 13800 nM; in assay [4], 38900 nM; in [6], 13200 nM; in assay [8], 5700 nM.
`Oc1ccc(-c2c[nH]c3ncc(-c4ccc(-c5nnn[nH]5)cc4)cc23)cc1`: the IC50 in [1] was determined as 86 nM; in [3] it was 408 nM; in assay [5] it was 70 nM; in assay [7] it was 42 nM. The EC50 in assay [2], in assay [4], in assay [6] and in [8] was greater than 50000 nM throughout.
In the case of `O=[N+]([O-])c1ccc(-c2cnc3[nH]cc(-c4ccc(O)cc4)c3c2)cc1`, the IC50 was 212 nM in assay [1], greater than 1000 nM in [3], 187 nM in assay [5] and 198 nM in assay [7]. Besides, the EC50 in assay [2], in assay [4], in assay [6] and in [8] was greater than 50000 nM in each case.
As for `Oc1ccc(-c2ccc3[nH]nc(-c4ccc(O)cc4)c3c2)cc1`, the IC50 in assay [1], in assay [3], in [5] and in assay [7] was greater than 1000 nM each time. Also, the EC50 in assay [2], in assay [4], in assay [6] and in assay [8] was greater than 50000 nM in each case.
With `CC[C@]1(O)C[C@@H]2CN(CCc3c([nH]c4ccccc34)[C@@](C(=O)OC)(c3cc4c(cc3OC)N(C)[C@H]3[C@@](O)(C(=O)OC)[C@H](OC(C)=O)[C@]5(CC)C=CCN6CC[C@]43[C@@H]65)C2)C1`, the inhibition entry in [9] was “Active”.
`O=C(Nc1ccc(O)cc1)c1c[nH]c2ncc(-c3ccc(O)cc3)cc12`: the IC50 in assay [1], in assay [3], in assay [5] and in assay [7] was greater than 1000 nM each time. Besides, the EC50 in assay [2], in [4], in assay [6] and in [8] was greater than 50000 nM in each case.
`Oc1ccc(-c2cnc3[nH]cc(-c4ccc5[nH]ccc5c4)c3c2)cc1`: the IC50 is 169 nM in assay [1], 571 nM in assay [3], 117 nM in assay [5] and 83 nM in [7]. Also, the EC50 came out at 5700 nM in assay [2], 6300 nM in [4], 6200 nM in assay [6] and 2200 nM in assay [8].
For the molecule `CC(=O)O[C@H]1C(=O)[C@@]2(C)[C@H]([C@H](OC(=O)c3ccccc3)[C@]3(O)C[C@H](OC(=O)[C@H](O)[C@@H](NC(=O)c4ccccc4)c4ccccc4)C(C)=C1C3(C)C)[C@]1(OC(C)=O)CO[C@@H]1C[C@@H]2O`, the inhibition entry in assay [9] is “Active”.
On to `CS(=O)(=O)Nc1ccc(-c2cnc3[nH]cc(-c4ccc(O)cc4)c3c2)cc1`, for which the IC50 is 56 nM in assay [1], 724 nM in assay [3], 44 nM in [5] and 130 nM in assay [7]. In addition, the EC50 was 14000 nM in assay [2], 13000 nM in assay [4], 42000 nM in [6] and 42000 nM in assay [8].

The values above are taken from ChEMBL document CHEMBL4007420, “Structural Optimization and Pharmacological Evaluation of Inhibitors Targeting Dual-Specificity Tyrosine Phosphorylation-Regulated Kinases (DYRK) and CDC-like kinases (CLK) in Glioblastoma” (J Med Chem, 2017).
